# Source: ChEMBL document CHEMBL1240474, “Pharmacological evaluation and characterizations of newly synthesized 1,2,4-triazoles” (2010)
# What was measured:
# Type in all cases: functional
# [1] = tested on: Escherichia coli; assay: Antibacterial activity against Escherichia coli MTCC 443 by broth microdilution method
# In short: (§1)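 Serial dilutions in Mueller Hinton broth, drugs diluted in DMSO from a 2000 µg/ml stock, inoculum adjusted by turbidity to 10⁸ CFU/ml, ampicillin as reference. Primary screen at 500, 250 and 125 µg/ml; actives retested at 100 down to 1.5625 µg/ml. Incubated overnight at 37 °C.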
# [2] = tested on: Mycobacterium tuberculosis; assay: Antimycobacterial activity against Mycobacterium tuberculosis H37Rv at MIC concentration after up to 28 days
# [3] = tested on: Streptococcus pyogenes; assay: Antibacterial activity against Streptococcus pyogenes MTCC 442 by broth microdilution method; in short: as §1
# [4] = tested on: Pseudomonas aeruginosa; assay: Antibacterial activity against Pseudomonas aeruginosa MTCC 2488 by broth microdilution method; in short: as §1
# [5] = tested on: Aspergillus niger; assay: Antifungal activity against Aspergillus niger MTCC 282 by broth microdilution method
# [6] = tested on: Candida albicans; assay: Antifungal activity against Candida albicans MTCC 227 by broth microdilution method
# [7] = tested on: Mycobacterium tuberculosis; assay: Antimycobacterial activity against Mycobacterium tuberculosis H37Rv after up to 28 days; settings: 672 h
# In short: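 Lowenstein-Jensen agar dilution against M. tuberculosis H37Rv. Compounds were made up as 2000 µg/ml DMSO stocks and added to liquid L.J. medium at primary levels of 1000, 500 and 250 µg/ml and secondary levels of 200–3.25 µg/ml. The medium was inspissated, held 24 h at 37 °C, then streaked with bacilli from saline suspension. Growth was read at 12, 22 and 28 days against drug-free controls. MIC was the lowest concentration giving no colonies or fewer than 20.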
# [8] = tested on: Aspergillus clavatus; assay: Antifungal activity against Aspergillus clavatus MTCC 1323 by broth microdilution method
# [9] = tested on: Staphylococcus aureus; assay: Antibacterial activity against Staphylococcus aureus MTCC 96 by broth microdilution method; in short: as §1
Structure (SMILES),MIC [1],inhibition (INH) [2],MIC [3],MIC [4],MIC [5],MIC [6],MIC [7],MIC [8],MIC [9]
Cc1ccc(-c2nnc(-c3cccnc3)n2Nc2nc3ccc(Br)cc3s2)cc1,100 µg/mL,99%,125 µg/mL,100 µg/mL,500 µg/mL,1000 µg/mL,50 µg/mL,1000 µg/mL,125 µg/mL
Cc1ccc(-c2nnc(-c3cccnc3)n2Nc2nc3ccc([N+](=O)[O-])cc3s2)cc1,100 µg/mL,98%,125 µg/mL,200 µg/mL,500 µg/mL,500 µg/mL,200 µg/mL,500 µg/mL,250 µg/mL
Cc1ccc(-c2nnc(-c3cccnc3)n2Nc2nc3ccc(C)cc3s2)cc1,125 µg/mL,99%,100 µg/mL,250 µg/mL,1000 µg/mL,500 µg/mL,50 µg/mL,> 1000 µg/mL,100 µg/mL
COc1ccc2nc(Nn3c(-c4ccc(C)cc4)nnc3-c3cccnc3)sc2c1,250 µg/mL,99%,250 µg/mL,125 µg/mL,500 µg/mL,250 µg/mL,62.5 µg/mL,1000 µg/mL,250 µg/mL
Cc1ccc(-c2nnc(-c3cccnc3)n2Nc2nc3ccc(Cl)cc3s2)cc1,250 µg/mL,99%,500 µg/mL,125 µg/mL,500 µg/mL,500 µg/mL,100 µg/mL,250 µg/mL,500 µg/mL
Cc1ccc(-c2nnc(-c3cccnc3)n2Nc2nc3c(C)cccc3s2)cc1,250 µg/mL,98%,250 µg/mL,500 µg/mL,250 µg/mL,100 µg/mL,500 µg/mL,200 µg/mL,500 µg/mL
Cc1ccc(-c2nnc(-c3cccnc3)n2Nc2nc3c([N+](=O)[O-])cccc3s2)cc1,12.5 µg/mL,99%,250 µg/mL,25 µg/mL,500 µg/mL,1000 µg/mL,50 µg/mL,500 µg/mL,500 µg/mL
Cc1ccc(-c2nnc(-c3cccnc3)n2Nc2nc3cc(Cl)c(Cl)cc3s2)cc1,100 µg/mL,99%,500 µg/mL,500 µg/mL,500 µg/mL,200 µg/mL,100 µg/mL,250 µg/mL,250 µg/mL
Cc1ccc(-c2nnc(-c3cccnc3)n2Nc2nc3c(Cl)cccc3s2)cc1,125 µg/mL,99%,500 µg/mL,500 µg/mL,> 1000 µg/mL,500 µg/mL,25 µg/mL,1000 µg/mL,250 µg/mL
CC1(C)S[C@@H]2[C@H](NC(=O)[C@H](N)c3ccccc3)C(=O)N2[C@H]1C(=O)O [AMPICILLIN],100 µg/mL,–,100 µg/mL,100 µg/mL,–,–,–,–,250 µg/mL
COC1=CC(=O)C[C@@H](C)[C@]12Oc1c(Cl)c(OC)cc(OC)c1C2=O [GRISEOFULVIN],–,–,–,–,100 µg/mL,500 µg/mL,–,100 µg/mL,–
CO[C@H]1/C=C/O[C@@]2(C)Oc3c(C)c(O)c4c(O)c(c(/C=N/N5CCN(C)CC5)c(O)c4c3C2=O)NC(=O)/C(C)=C\C=C\[C@H](C)[C@H](O)[C@@H](C)[C@@H](O)[C@@H](C)[C@H](OC(C)=O)[C@@H]1C [RIFAMPIN],–,98%,–,–,–,–,40 µg/mL,–,–
